According to ChEMBL document CHEMBL3784976 (J Med Chem, 2016):
≈ marks a conversion by molar mass, not a printed value. Calls of active or inactive are those of the source. The calls are words filed in the database; no cut-off is given here.

How the values were obtained:
[1] = biological target: Histamine H2 receptor (Homo sapiens) (UniProt P25021); experiment: Displacement of [125I]APT from human recombinant histamine H2 receptor expressed in CHO cells assessed as remaining radioligand binding at 10 uM after 120 mins by scintillation counting method relative to control; type: cell-based
Histamine H2 receptor (Homo sapiens), sequence (P25021 whole entry): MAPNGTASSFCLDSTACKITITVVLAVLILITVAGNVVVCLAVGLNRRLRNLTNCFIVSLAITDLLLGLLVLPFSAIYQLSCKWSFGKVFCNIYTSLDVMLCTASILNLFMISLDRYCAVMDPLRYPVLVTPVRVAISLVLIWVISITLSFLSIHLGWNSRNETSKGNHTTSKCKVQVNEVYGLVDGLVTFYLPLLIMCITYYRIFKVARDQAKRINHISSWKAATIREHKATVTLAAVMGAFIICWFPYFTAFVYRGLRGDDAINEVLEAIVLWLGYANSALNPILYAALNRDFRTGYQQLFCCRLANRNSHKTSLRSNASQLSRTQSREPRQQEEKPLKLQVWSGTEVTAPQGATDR

[2] = biological target: T1, Transient receptor potential cation channel subfamily A member 1 (Rattus norvegicus, UniProt Q6RI86); experiment: Antagonist activity at rat TRPA1 expressed in tetracycline-inducible T-REx expression system transfected CHO cells assessed as inhibition of AITC-induced 45Ca2+ uptake preincubated for 1 min followed by AITC addition measured after 12 mins; type: cell-based
T1 sequence (Q6RI86 whole entry): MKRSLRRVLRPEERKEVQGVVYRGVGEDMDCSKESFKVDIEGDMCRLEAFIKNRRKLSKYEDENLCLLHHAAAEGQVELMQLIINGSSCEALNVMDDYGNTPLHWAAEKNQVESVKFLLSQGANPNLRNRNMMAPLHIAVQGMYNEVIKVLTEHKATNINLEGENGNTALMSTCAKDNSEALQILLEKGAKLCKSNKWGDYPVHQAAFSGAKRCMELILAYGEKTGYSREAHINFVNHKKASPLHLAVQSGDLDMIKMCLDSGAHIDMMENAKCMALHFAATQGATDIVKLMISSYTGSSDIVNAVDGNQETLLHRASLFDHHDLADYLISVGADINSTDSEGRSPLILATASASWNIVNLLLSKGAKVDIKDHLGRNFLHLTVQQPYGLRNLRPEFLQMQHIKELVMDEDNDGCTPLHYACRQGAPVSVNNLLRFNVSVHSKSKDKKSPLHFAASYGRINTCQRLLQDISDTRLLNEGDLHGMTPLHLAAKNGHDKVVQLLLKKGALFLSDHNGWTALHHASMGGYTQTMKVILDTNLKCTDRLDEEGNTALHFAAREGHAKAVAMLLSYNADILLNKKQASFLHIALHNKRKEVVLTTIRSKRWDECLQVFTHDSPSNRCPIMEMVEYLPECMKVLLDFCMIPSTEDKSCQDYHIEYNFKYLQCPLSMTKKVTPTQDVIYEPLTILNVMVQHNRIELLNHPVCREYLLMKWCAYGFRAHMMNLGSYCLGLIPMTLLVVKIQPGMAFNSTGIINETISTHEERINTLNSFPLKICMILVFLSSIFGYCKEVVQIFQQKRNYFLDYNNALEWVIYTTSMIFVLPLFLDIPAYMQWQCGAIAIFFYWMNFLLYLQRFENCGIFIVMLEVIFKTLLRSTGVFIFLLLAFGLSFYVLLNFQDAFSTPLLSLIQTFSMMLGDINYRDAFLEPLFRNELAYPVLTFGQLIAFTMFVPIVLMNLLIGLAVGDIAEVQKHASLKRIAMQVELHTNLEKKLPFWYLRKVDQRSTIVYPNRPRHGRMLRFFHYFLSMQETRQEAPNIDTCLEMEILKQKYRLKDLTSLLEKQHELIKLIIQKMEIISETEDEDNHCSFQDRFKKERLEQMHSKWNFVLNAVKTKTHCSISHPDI

Rattus norvegicus [3] = species: Rattus norvegicus; experiment: Displacement of [3H]diltiazem from L-type calcium channel diltiazem binding site in rat cerebral cortex assessed as remaining radioligand binding at 10 uM after 120 mins by scintillation counting method relative to control; type: tissue-based
Homo sapiens = species: Homo sapiens; experiment: Binding affinity to human delta 2-type opioid receptor assessed as remaining radioligand binding at 10 uM by radioligand displacement assay relative to control
Plasma = experiment: Unbound plasma concentration in Harlan Sprague-Dawley rat model of AITC-induced flinching at 30 mg/kg, po at 1 hr; type: ADME, organism-based; conditions: in vivo
How it was run: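 Rats were given vehicle (2% HPMC/1% Tween-80) or compound orally at 1, 3, 10 or 30 mg/kg. After 1 h, 0.1% AITC was injected into one left ventral hind paw, and nocifensive flinching was recorded over the first minute. Unbound plasma concentration was measured at 1 h, n = 8 per dose. In vivo IC50/IC90 came from the exposure–response relationship across individual animals.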

[4] = Volume of distribution at steady state in rat at 0.5 mg/kg, iv as single dose; type: ADME, organism-based; conditions: in vivo, read-out: Vdss
How it was run: (§1)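 Single intravenous dose of 0.5 mg/kg given to rats, formulated in 100% DMSO.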

[5] = biological target: T1, Transient receptor potential cation channel subfamily A member 1; experiment: Antagonist activity at rat TRPA1 expressed in tetracycline-inducible T-REx expression system transfected CHO cells assessed as inhibition of hypo osmolarity buffer-induced 45Ca2+ uptake preincubated for 10 mins followed by hypo osmolarity buffer addition measured after 3 mins by TopCount microplate scintillator counting method; type: cell-based
How it was run: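 Compound given 10 min at RT in Ham's F12/15 mM HEPES/0.1% BSA, final 2.0 nM–40 μM (1:3 steps); then hypo-osmolar buffer (final 100 mOsmol) with 45Ca2+ (final 10 μCi/mL), 3 min at RT. Cells washed three times in PBS/0.1 mg/mL BSA, then scintillation counted. Hypotonic uptake = 100%, 300 mOsmol/L buffer = 0%. POC fitted to a four-parameter curve for IC50.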

Rattus norvegicus [6] = experiment: Unbound clearance in rat at 0.5 mg/kg, iv as single dose; type: ADME, organism-based; conditions: in vivo; how it was run: as §1
[7] = biological target: 5-hydroxytryptamine receptor 1B (Rattus norvegicus) (UniProt P28564); experiment: Displacement of [125I]CYP from 5HT1B receptor in rat cerebral cortex assessed as remaining radioligand binding at 10 uM after 120 mins by scintillation counting method relative to control; type: tissue-based
5-hydroxytryptamine receptor 1B (Rattus norvegicus), sequence (P28564 whole entry): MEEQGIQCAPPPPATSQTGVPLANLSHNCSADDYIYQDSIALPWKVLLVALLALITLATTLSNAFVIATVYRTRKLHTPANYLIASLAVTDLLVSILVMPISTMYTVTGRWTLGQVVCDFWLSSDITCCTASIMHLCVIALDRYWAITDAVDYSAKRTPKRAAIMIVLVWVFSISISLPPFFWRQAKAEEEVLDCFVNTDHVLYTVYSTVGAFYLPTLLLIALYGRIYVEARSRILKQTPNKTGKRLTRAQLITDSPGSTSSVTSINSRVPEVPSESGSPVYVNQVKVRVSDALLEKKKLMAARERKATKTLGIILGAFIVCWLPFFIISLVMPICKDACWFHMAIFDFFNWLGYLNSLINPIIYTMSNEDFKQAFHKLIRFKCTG

[8] = biological target: Muscarinic acetylcholine receptor M4 (Homo sapiens) (UniProt P08173); experiment: Displacement of [3H]4-DAMP from human recombinant muscarinic M4 receptor expressed in CHO cells assessed as remaining radioligand binding at 10 uM after 60 mins by scintillation counting method relative to control; type: cell-based
Muscarinic acetylcholine receptor M4 (Homo sapiens), sequence (P08173 whole entry): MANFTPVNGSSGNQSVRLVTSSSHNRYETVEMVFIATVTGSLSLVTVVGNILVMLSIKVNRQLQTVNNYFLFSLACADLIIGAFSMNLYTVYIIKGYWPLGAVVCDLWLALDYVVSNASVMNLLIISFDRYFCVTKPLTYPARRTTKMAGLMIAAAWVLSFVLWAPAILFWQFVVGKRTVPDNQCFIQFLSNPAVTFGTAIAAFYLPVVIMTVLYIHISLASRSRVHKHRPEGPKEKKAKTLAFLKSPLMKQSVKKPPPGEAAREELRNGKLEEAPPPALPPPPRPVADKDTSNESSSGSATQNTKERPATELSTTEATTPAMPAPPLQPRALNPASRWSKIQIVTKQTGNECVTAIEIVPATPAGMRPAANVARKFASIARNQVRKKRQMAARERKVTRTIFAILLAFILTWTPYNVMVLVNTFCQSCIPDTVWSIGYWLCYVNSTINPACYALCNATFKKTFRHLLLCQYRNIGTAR

Rattus norvegicus [9] = species: Rattus norvegicus; experiment: Antagonist activity at rat TRPV3 assessed as inhibition of 2-APB-induced Ca2+ influx up to 10 uM preincubated for 2.5 mins followed by 2-APB addition measured for 1 min by luminescence assay
[10] = biological target: Substance-K receptor (Homo sapiens) (UniProt P21452); experiment: Displacement of [125I]NKA from human recombinant NK2 receptor expressed in CHO cells assessed as remaining radioligand binding at 10 uM after 60 mins by scintillation counting method relative to control; type: cell-based
Substance-K receptor (Homo sapiens), sequence (P21452 whole entry): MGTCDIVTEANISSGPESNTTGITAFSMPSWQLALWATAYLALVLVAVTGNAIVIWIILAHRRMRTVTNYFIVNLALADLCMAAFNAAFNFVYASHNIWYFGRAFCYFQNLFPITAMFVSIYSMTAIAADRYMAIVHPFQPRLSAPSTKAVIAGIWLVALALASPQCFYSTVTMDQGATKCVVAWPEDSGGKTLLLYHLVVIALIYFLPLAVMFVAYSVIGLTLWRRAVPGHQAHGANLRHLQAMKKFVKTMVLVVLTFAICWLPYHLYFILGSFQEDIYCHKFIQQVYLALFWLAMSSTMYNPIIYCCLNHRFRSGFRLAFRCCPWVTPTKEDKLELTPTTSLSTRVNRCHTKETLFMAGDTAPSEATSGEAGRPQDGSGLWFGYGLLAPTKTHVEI

[11] = biological target: 5-hydroxytryptamine receptor 1A (Homo sapiens) (UniProt P08908); experiment: Displacement of [3H]8-OH-DPAT from human recombinant 5HT1A receptor expressed in HEK293 cells assessed as remaining radioligand binding at 10 uM after 60 mins by scintillation counting method relative to control; type: cell-based
5-hydroxytryptamine receptor 1A (Homo sapiens), sequence (P08908 whole entry): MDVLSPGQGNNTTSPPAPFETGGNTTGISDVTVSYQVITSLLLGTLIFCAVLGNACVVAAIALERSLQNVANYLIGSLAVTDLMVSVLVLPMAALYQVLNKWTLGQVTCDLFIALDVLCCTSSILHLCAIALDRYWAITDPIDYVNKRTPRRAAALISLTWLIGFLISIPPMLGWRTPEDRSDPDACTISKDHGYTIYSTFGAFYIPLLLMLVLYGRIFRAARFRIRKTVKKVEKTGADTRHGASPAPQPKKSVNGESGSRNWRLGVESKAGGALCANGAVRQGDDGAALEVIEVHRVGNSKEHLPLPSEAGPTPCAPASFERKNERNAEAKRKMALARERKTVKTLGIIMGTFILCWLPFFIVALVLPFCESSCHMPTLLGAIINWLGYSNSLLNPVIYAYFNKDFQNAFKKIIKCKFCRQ

[12] = biological target: T1, Transient receptor potential cation channel subfamily A member 1; experiment: Antagonist activity at rat TRPA1 expressed in tetracycline-inducible T-REx expression system transfected CHO cells assessed as inhibition of AITC-induced Ca2+ influx preincubated for 2 mins followed by AITC addition measured for 2 mins by Fluo-4 dye based FLIPR assay; type: cell-based
[13] = biological target: Transient receptor potential cation channel subfamily V member 4 (Homo sapiens) (UniProt Q9HBA0); experiment: Antagonist activity at human TRPV4 expressed in tetracycline-inducible T-REx expression system transfected CHO cells assessed as inhibition of 4alpha-PDD-induced Ca2+ influx up to 10 uM preincubated for 2.5 mins followed by 4alpha-PDD addition measured for 1 min by luminescence assay; type: cell-based
[14] = biological target: D(3) dopamine receptor (Homo sapiens) (UniProt P35462); experiment: Displacement of [3H]methyl-spiperone from human recombinant dopamine D3 receptor expressed in CHO cells assessed as remaining radioligand binding at 10 uM after 60 mins by scintillation counting method relative to control; type: cell-based
D(3) dopamine receptor (Homo sapiens), sequence (P35462 whole entry): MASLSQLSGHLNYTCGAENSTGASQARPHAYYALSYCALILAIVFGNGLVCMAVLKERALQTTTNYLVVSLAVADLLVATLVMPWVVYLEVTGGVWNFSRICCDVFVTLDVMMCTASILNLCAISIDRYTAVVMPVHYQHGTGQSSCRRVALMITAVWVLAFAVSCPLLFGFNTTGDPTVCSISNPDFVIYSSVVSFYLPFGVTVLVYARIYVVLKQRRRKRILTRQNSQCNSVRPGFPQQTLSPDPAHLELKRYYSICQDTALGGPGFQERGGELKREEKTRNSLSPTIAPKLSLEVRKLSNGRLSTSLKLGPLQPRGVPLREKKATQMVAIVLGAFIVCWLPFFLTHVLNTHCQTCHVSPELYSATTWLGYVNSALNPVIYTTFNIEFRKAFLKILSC

[15] = biological target: 5-hydroxytryptamine receptor 6 (Homo sapiens) (UniProt P50406); experiment: Displacement of [3H]LSD from human recombinant 5HT6 receptor expressed in CHO cells assessed as remaining radioligand binding at 10 uM after 120 mins by scintillation counting method relative to control; type: cell-based
[16] = biological target: Histamine H3 receptor (Homo sapiens) (UniProt Q9Y5N1); experiment: Displacement of [3H]Na-Me-histamine from human recombinant histamine H3 receptor expressed in CHO cells assessed as remaining radioligand binding at 10 uM after 60 mins by scintillation counting method relative to control; type: cell-based
[17] = biological target: Muscarinic acetylcholine receptor M1 (Homo sapiens) (UniProt P11229); experiment: Displacement of [3H]pirenzepine from human recombinant muscarinic M1 receptor expressed in CHO cells assessed as remaining radioligand binding at 10 uM after 60 mins by scintillation counting method relative to control; type: cell-based
Muscarinic acetylcholine receptor M1 (Homo sapiens), sequence (P11229 whole entry): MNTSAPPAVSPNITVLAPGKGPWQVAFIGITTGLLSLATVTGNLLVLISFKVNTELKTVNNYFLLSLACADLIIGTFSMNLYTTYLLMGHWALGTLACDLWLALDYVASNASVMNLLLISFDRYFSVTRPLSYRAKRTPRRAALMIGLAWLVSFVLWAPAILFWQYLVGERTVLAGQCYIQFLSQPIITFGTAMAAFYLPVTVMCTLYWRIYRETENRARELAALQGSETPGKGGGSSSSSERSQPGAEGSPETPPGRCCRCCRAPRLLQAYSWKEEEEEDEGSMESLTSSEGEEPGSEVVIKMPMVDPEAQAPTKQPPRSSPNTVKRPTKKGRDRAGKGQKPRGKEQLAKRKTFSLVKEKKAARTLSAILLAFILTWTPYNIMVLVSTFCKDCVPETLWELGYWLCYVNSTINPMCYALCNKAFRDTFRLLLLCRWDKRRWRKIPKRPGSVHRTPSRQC

[18] = Solubility of compound in pH 7.4 phosphate buffered saline; type: physicochemical
[19] = biological target: Cannabinoid receptor 1 (Homo sapiens) (UniProt P21554); experiment: Displacement of [3H]CP-55940 from human recombinant CB1 receptor expressed in CHO cells assessed as remaining radioligand binding at 10 uM after 120 mins by scintillation counting method relative to control; type: cell-based
Cannabinoid receptor 1 (Homo sapiens), sequence (P21554 whole entry): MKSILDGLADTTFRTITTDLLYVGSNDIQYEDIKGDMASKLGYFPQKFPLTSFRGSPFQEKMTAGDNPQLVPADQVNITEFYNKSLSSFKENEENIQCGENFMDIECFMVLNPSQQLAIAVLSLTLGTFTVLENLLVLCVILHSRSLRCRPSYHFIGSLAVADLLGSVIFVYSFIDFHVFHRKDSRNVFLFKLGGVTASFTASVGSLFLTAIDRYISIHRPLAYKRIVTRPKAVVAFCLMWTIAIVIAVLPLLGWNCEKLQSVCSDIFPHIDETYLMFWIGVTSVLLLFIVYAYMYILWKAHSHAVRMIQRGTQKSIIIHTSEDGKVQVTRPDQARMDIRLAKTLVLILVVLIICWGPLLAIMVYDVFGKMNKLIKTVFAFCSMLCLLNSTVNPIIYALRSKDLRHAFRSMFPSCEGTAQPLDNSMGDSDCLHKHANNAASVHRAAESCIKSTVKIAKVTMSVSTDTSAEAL

Rattus norvegicus [20] = experiment: Binding affinity to TRPA1 in Harlan Sprague-Dawley rat model of AITC-induced flinching at 30 mg/kg, po in presence of AITC; type: functional, organism-based
[21] = AUC (infinity) in rat at 30 mg/kg, po; type: ADME, organism-based; set-up: dose 30 mg/kg, time infinity, route oral; conditions: in vivo
How it was run: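 Rat oral PK at 30 mg/kg (10 mg/kg for one analogue) in 1% Tween 80/2% HPMC/97% water with methanesulfonic acid, pH 2.2.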

[22] = biological target: 5-hydroxytryptamine receptor 2A (Homo sapiens) (UniProt P28223); experiment: Displacement of [3H]ketanserin from human recombinant 5HT2A receptor expressed in HEK293 cells assessed as remaining radioligand binding at 10 uM after 60 mins by scintillation counting method relative to control; type: cell-based
5-hydroxytryptamine receptor 2A (Homo sapiens), sequence (P28223 whole entry): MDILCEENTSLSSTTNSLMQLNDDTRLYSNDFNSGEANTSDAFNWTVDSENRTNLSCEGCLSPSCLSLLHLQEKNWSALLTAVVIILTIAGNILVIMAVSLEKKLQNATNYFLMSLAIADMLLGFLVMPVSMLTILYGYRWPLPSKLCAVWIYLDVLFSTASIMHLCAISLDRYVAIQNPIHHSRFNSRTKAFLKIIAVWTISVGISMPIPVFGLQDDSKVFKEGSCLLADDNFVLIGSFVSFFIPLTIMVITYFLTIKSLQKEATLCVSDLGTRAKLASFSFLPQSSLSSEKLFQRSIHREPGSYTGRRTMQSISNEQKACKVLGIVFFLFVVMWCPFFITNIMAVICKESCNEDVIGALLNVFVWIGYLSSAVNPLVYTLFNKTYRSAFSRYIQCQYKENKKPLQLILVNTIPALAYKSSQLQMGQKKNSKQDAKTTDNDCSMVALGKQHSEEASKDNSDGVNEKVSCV

`Cn1cnc2ncn(Cc3nc(CCc4ccc(Cl)cc4)no3)c(=O)c21` showed an Activity [1] of over 77%, an IC50 [2] of 71 nM and an Activity (Rattus norvegicus [3]) of over 77%. The Activity (Homo sapiens) was over 77%, the “Cp(f)” value (Plasma) was 2200 nM and the Vd [4] was 1.7 L/kg. It also gave an IC50 [5] of 10 nM, a CL free (Rattus norvegicus [6]) of 150 mL/min/kg and an Activity [7] of over 77%. For the same compound, the Activity [8] was over 77%, the inhibition (Rattus norvegicus [9]) was “inactive” and the Activity [10] was over 77%. For the same compound, the Activity [11] was over 77%, the IC50 [12] was 20 nM and the inhibition [13] was “inactive”. The Activity [14] was over 77%, the Activity [15] was over 77% and the Activity [16] was over 77%. The Activity [17] was over 77%, the solubility [18] was 226 µM (≈ 83.8 µg/mL) and the Activity [19] was over 77%. For the same compound, the Activity (Rattus norvegicus [20]) was “Active”, the AUC(0-inf) [21] was 19.8 µM·h and the Activity [22] was over 77%.
